Laboratory results reported in ChEMBL document CHEMBL1155493, “Synthesis of new cis-fused tetrahydrochromeno[4,3-b]quinolines and their antiproliferative activity studies against MDA-MB-231 and MCF-7 breast cancer cell lines” (Bioorg Med Chem Lett, 2010).

Experiments:
MCF7 = experiment: Antiproliferative activity against human MCF7 cells by MTT assay; type: functional, cell-based
How it was run: (§1)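 MTT read-out following an earlier published protocol; IC50 values reported, with tamoxifen as the reference compound.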

MDA-MB-231 = experiment: Antiproliferative activity against human MDA-MB-231 cells by MTT assay; type: functional, cell-based; how it was run: as §1

Row | Compound | IC50 (MCF7) [µM] | IC50 (MDA-MB-231) [µM]
1 | Cc1oc2c3c(ccc2c(=O)c1C)OC[C@H]1[C@@H]3Nc2cc3ccccc3cc2C1(C)C | > 100 | > 100
2 | Cc1oc2c3c(ccc2c(=O)c1-c1ccccc1)OC[C@H]1[C@@H]3Nc2ccccc2C1(C)C | > 100 | > 100
3 | Cc1ccc2c(c1)C(C)(C)[C@H]1COc3ccc4c(=O)c(C)c(C)oc4c3[C@H]1N2 | 94.3 | > 100
4 | COc1ccc2c(c1)C(C)(C)[C@H]1COc3ccc4c(=O)c(C)c(C)oc4c3[C@H]1N2 | > 100 | > 100
5 | Cc1oc2c3c(ccc2c(=O)c1C)OC[C@H]1[C@@H]3Nc2ccccc2C1(C)C | > 100 | > 100

Molecules with a lower IC50 (MCF7), results first:

Row | IC50 (MCF7) [µM] | IC50 (MDA-MB-231) [µM] | Compound
6 | 10.2 | > 100 | Cc1ccc2c(c1)C(C)(C)[C@H]1COc3ccc4c(=O)c(C)coc4c3[C@H]1N2
7 | 10 | > 100 | Cc1ccc2c(c1)C(C)(C)[C@H]1COc3ccc4c(=O)c(-c5ccccc5)c(C)oc4c3[C@H]1N2
8 | 9.6 | 93.8 | Cc1coc2c3c(ccc2c1=O)OC[C@H]1[C@@H]3Nc2ccccc2C1(C)C
9 | 9 | 9.4 | Cc1coc2c3c(ccc2c1=O)OC[C@H]1[C@@H]3Nc2cc3ccccc3cc2C1(C)C
10 | 1 | 0.66 | CC/C(=C(\c1ccccc1)c1ccc(OCCN(C)C)cc1)c1ccccc1 [TAMOXIFEN]
